Data reported in ChEMBL document CHEMBL3352171, “Synthesis and biological evaluation of andrographolide analogues as anti-cancer agents” (Eur J Med Chem, 2014).
The source made the active and inactive calls. The rule behind the calls is not given here.

Experiments:
MCF7 [1] = assay: Cytotoxicity against human MCF7 cells; type: functional
In short: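 MTT viability: 10,000 cells/well, 48 h exposure to increasing concentrations, MTT 2.5 mg/mL for 6 h at 37 °C, NP-40/HCl solubilization, absorbance 570 nm. MCF-7 in DMEM with 10% FBS; MCF-10A normal cells run alongside. LC50 from three independent experiments.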

HEK293 [2] = assay: Cytotoxicity against HEK293 cells after 48 hrs by MTT assay; type: functional; conditions: Homo sapiens, HEK293, 48 h; read-out: LC50 (the source's name)
In short: (§1)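 Cells seeded at 10,000 per well and exposed to increasing compound concentrations for 48 h. After a PBS wash, MTT (2.5 mg/mL) was added for 6 h at 37 °C, then detergent (10% NP-40, 4 mM HCl), and absorbance was read at 570 nm. LC50 is the concentration causing 50% cell death. Values are means of three independent experiments.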

Vero = assay: Cytotoxicity against african green monkey Vero cells after 48 hrs by MTT assay; type: cell-based; conditions: chlorocebus sabaeus; in short: as §1
[3] = Retention time of the compound by HPLC method; type: physicochemical
HEK293 [4] = assay: Induction of apoptosis in HEK293 cells assessed as apoptotic nuclei formation at 10 uM after 48 hrs by DAPI staining based fluorescence microscopy; type: functional, cell-based; conditions: Homo sapiens
HEK293 [5] = assay: Induction of cell death in HEK293 cells at 15 to 20 uM after 48 hrs by DAPI staining based fluorescence microscopy; type: functional; conditions: Homo sapiens
HEK293 [6] = assay: Induction of apoptosis in HEK293 cells at 5 to 20 uM after 48 hrs by DAPI staining based fluorescence microscopy; type: functional, cell-based; conditions: Homo sapiens
MCF7 [7] = assay: Cytotoxicity against human MCF7 cells after 48 hrs by MTT assay; type: functional; conditions: MCF7, 48 h, read-out: LC50 (the source's name); in short: as §1
[8] = Cytotoxicity against human MCF10A cells after 48 hrs by MTT assay; type: cell-based; conditions: mcf-10a; in short: as §1
HEK293 [9] = assay: Induction of apoptosis in HEK293 cells at 5 uM after 48 hrs by propidium iodide staining based flow cytometry (reference value: 24.26 +/- 0.8%); type: functional, Homo sapiens
HEK293 [10] = assay: Induction of apoptosis in HEK293 cells at 10 uM after 48 hrs by propidium iodide staining based flow cytometry (reference value: 24.26 +/- 0.8%); type: functional, Homo sapiens
HEK293 [11] = assay: Induction of apoptosis in HEK293 cells at 15 uM after 48 hrs by propidium iodide staining based flow cytometry (reference value: 24.26 +/- 0.8%); type: functional, Homo sapiens
HEK293 [12] = assay: Induction of apoptosis in HEK293 cells at 20 uM after 48 hrs by propidium iodide staining based flow cytometry (reference value: 24.26 +/- 0.8%); type: functional, Homo sapiens
HEK293 [13] = assay: Induction of cell cycle arrest in HEK293 cells assessed as accumulation at G1 phase at 5 uM after 48 hrs by propidium iodide staining based flow cytometry (reference value: 53.21 +/- 0.8%); type: functional, Homo sapiens
HEK293 [14] = assay: Induction of cell cycle arrest in HEK293 cells assessed as accumulation at G1 phase at 10 uM after 48 hrs by propidium iodide staining based flow cytometry (reference value: 53.21 +/- 0.8%); type: functional, Homo sapiens
HEK293 [15] = assay: Induction of cell cycle arrest in HEK293 cells assessed as accumulation at G1 phase at 15 uM after 48 hrs by propidium iodide staining based flow cytometry (reference value: 53.21 +/- 0.8%); type: functional, Homo sapiens
HEK293 [16] = assay: Induction of cell cycle arrest in HEK293 cells assessed as accumulation at G1 phase at 20 uM after 48 hrs by propidium iodide staining based flow cytometry (reference value: 53.21 +/- 0.8%); type: functional, Homo sapiens
HEK293 [17] = assay: Induction of cell cycle arrest in HEK293 cells assessed as accumulation at S phase at 5 uM after 48 hrs by propidium iodide staining based flow cytometry (reference value: 19.9 +/- 0.5%); type: functional, Homo sapiens
HEK293 [18] = assay: Induction of cell cycle arrest in HEK293 cells assessed as accumulation at S phase at 10 uM after 48 hrs by propidium iodide staining based flow cytometry (reference value: 19.9 +/- 0.5%); type: functional, Homo sapiens
HEK293 [19] = assay: Induction of cell cycle arrest in HEK293 cells assessed as accumulation at S phase at 15 uM after 48 hrs by propidium iodide staining based flow cytometry (reference value: 19.9 +/- 0.5%); type: functional, Homo sapiens
HEK293 [20] = assay: Induction of cell cycle arrest in HEK293 cells assessed as accumulation at S phase at 20 uM after 48 hrs by propidium iodide staining based flow cytometry (reference value: 19.9 +/- 0.5%); type: functional, Homo sapiens
HEK293 [21] = assay: Induction of cell cycle arrest in HEK293 cells assessed as accumulation at G2/M phase at 5 uM after 48 hrs by propidium iodide staining based flow cytometry (reference value: 2.63 +/- 0.7%); type: functional, Homo sapiens
HEK293 [22] = assay: Induction of cell cycle arrest in HEK293 cells assessed as accumulation at G2/M phase at 10 uM after 48 hrs by propidium iodide staining based flow cytometry (reference value: 2.63 +/- 0.7%); type: functional, Homo sapiens
HEK293 [23] = assay: Induction of cell cycle arrest in HEK293 cells assessed as accumulation at G2/M phase at 15 uM after 48 hrs by propidium iodide staining based flow cytometry (reference value: 2.63 +/- 0.7%); type: functional, Homo sapiens
HEK293 [24] = assay: Induction of cell cycle arrest in HEK293 cells assessed as accumulation at G2/M phase at 20 uM after 48 hrs by propidium iodide staining based flow cytometry (reference value: 2.63 +/- 0.7%); type: functional, Homo sapiens
HEK293 [25] = assay: Induction of apoptosis in HEK293 cells at 20 uM after 48 hrs by propidium iodide staining based flow cytometry relative to untreated control; type: functional, Homo sapiens
HEK293 [26] = assay: Increase in caspase-3 expression in HEK293 cells at LC50 level after 48 hrs by immunocytochemistry; type: functional, cell-based; conditions: Homo sapiens
[27] = biological target: T1, Nuclear factor NF-kappa-B complex (Homo sapiens) (UniProt Q00653+P19838+Q04206); assay: Inhibition of NFkappaB (unknown origin) expressed in HEK293 cells assessed as reduction in transcriptional activity after 48 hrs by luciferase reporter gene assay; type: cell-based
T1 sequence (P19838 whole entry, looked up): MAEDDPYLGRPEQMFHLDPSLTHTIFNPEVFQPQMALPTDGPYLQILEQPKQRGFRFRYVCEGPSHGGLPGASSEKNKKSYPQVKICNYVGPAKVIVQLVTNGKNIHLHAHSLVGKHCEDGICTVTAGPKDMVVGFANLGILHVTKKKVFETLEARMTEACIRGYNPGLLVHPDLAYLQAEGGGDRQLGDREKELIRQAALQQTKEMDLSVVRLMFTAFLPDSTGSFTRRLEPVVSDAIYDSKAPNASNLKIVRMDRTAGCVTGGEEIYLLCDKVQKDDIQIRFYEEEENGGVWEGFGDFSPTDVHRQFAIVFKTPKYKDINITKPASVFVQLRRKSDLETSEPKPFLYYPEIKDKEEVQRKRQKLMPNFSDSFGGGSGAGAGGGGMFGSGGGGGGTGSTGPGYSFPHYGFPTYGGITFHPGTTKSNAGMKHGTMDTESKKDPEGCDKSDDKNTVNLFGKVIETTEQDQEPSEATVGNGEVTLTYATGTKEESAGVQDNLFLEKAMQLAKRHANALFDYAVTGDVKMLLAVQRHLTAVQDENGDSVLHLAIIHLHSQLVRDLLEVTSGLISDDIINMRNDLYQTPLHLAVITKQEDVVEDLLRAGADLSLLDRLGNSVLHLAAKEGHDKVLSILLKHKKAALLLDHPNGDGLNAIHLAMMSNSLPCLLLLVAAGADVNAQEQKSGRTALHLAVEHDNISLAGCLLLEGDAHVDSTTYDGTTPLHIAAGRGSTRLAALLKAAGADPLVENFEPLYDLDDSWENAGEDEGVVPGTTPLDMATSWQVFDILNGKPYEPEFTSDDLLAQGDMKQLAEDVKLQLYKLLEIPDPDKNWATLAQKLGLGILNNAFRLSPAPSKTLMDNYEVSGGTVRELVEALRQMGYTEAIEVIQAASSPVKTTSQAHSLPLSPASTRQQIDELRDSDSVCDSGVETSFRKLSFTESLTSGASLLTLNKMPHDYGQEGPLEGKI
T1 sequence (Q00653 whole entry, looked up): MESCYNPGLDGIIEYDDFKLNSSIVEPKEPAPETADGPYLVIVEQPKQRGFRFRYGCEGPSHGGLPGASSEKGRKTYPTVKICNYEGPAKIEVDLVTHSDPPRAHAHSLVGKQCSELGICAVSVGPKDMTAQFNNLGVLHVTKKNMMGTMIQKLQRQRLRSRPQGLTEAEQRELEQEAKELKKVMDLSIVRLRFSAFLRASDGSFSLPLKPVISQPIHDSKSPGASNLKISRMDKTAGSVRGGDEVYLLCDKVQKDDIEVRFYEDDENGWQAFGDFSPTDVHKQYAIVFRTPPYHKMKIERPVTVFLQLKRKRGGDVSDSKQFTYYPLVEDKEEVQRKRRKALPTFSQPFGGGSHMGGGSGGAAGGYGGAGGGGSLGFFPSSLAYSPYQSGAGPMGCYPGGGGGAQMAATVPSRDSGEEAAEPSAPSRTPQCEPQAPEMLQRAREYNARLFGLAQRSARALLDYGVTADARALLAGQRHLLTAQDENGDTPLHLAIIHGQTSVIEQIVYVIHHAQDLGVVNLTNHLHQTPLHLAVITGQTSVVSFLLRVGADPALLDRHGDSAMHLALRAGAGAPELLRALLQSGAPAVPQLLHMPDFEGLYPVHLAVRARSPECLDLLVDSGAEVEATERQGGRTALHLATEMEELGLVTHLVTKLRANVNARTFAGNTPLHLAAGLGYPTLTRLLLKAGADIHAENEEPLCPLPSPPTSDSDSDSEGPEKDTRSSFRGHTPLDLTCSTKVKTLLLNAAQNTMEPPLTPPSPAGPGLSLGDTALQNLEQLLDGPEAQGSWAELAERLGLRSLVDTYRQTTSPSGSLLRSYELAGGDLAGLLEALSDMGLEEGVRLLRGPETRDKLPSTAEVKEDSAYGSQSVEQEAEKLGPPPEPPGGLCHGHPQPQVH
T1 sequence (Q04206 whole entry, looked up): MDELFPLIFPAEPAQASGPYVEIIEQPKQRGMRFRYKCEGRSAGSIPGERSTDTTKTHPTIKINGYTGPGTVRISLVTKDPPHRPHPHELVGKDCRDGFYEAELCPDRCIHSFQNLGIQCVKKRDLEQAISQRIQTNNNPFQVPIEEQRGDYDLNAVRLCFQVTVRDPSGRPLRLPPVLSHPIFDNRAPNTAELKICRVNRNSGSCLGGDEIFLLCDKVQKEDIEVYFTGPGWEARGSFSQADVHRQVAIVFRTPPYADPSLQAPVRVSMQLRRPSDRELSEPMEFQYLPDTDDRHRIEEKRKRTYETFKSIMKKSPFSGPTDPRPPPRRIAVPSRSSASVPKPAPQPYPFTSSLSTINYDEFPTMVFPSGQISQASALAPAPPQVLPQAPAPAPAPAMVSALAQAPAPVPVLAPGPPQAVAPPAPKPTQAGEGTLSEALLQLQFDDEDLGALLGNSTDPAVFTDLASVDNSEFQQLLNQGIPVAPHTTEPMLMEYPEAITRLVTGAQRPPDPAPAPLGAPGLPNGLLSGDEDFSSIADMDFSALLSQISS
In short: (§2)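 HEK-293 at 70% confluence transfected by calcium phosphate with NF-kB luciferase ([…]) and b-Gal ([…]) plasmids, 6–8 h, then fresh serum medium 12 h; treated 48 h, lysed, luciferase read and normalized to b-galactosidase. Three independent experiments.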

[28] = biological target: T1, Nuclear factor NF-kappa-B complex (Homo sapiens); assay: Inhibition of NFkappaB (unknown origin) expressed in HEK293 cells assessed as reduction in transcriptional activity at 10 uM after 48 hrs by luciferase reporter gene assay; type: cell-based; in short: as §2
HEK293 [29] = assay: Increase in Bax expression in HEK293 cells at LC50 level after 48 hrs by Western blot method; type: functional, cell-based; conditions: Homo sapiens
HEK293 [30] = assay: Reduction in Bcl-xL expression in HEK293 cells at LC50 level after 48 hrs by Western blot method; type: functional, cell-based; conditions: Homo sapiens
HEK293 [31] = assay: Increase in PARP cleavage in HEK293 cells at LC50 level after 48 hrs by Western blot method; type: functional, cell-based; conditions: Homo sapiens
HEK293 [32] = assay: Increase in p53 expression in HEK293 cells at LC50 level after 48 hrs by Western blot method; type: functional, cell-based; conditions: Homo sapiens
HEK293 [33] = assay: Reduction in NFkappaB expression in HEK293 cells at LC50 level after 48 hrs by Western blot method; type: functional, cell-based; conditions: Homo sapiens
HEK293 [34] = assay: Increase in Bax expression in p53 deficient HEK293 cells at LC50 level after 48 hrs by Western blot method; type: functional, cell-based; conditions: Homo sapiens
HEK293 [35] = assay: Reduction in Bcl-xL expression in p53 deficient HEK293 cells at LC50 level after 48 hrs by Western blot method; type: functional, cell-based; conditions: Homo sapiens
HEK293 [36] = assay: Increase in PARP cleavage in p53 deficient HEK293 cells at LC50 level after 48 hrs by Western blot method; type: functional, cell-based; conditions: Homo sapiens
HEK293 [37] = assay: Increase in p53 expression in p53 deficient HEK293 cells at LC50 level after 48 hrs by Western blot method; type: functional, cell-based; conditions: Homo sapiens
HEK293 [38] = assay: Reduction in NFkappaB expression in p53 deficient HEK293 cells at LC50 level after 48 hrs by Western blot method; type: functional, cell-based; conditions: Homo sapiens
[39] = Binding affinity to GC-28 DNA (unknown origin) minor groove by DAPI staining based spectrophotometry
In short: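 DAPI–DNA complex fluorescence read at 460 nm emission band; test compound added to the preformed complex and loss of fluorescence followed.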

## C=C1CC[C@@H]2[C@](C)(CO)[C@H](O)CC[C@@]2(C)[C@@H]1C/C=C1/C(=O)OC[C@H]1OC(C)=O
MCF7 [1]
  GI50: 5.49 µM

## C[C@]1(CO)[C@H]2CC[C@@]3(CO3)[C@@H](C/C=C3/C(=O)OC[C@H]3OC(=O)CBr)[C@]2(C)CC[C@H]1O
HEK293 [2]
  CC50: 16 µM
Vero
  LC50: 29 µM
[3]
  Retention_time: 27.8 min

## C[C@]1(CO)[C@H]2CC[C@@]3(CO3)[C@@H](C/C=C3/C(=O)OC[C@H]3OC(=O)CI)[C@]2(C)CC[C@H]1O
HEK293 [4]
  Activity: Active
HEK293 [5]
  Activity: Active
HEK293 [6]
  Activity: Dose-dependent effect
HEK293 [2]
  CC50: 12 µM
Vero
  LC50: 30 µM
MCF7 [7]
  CC50: 7 µM
[8]
  LC50: > 40 µM
[3]
  Retention_time: 31.4 min
HEK293 [9]
  Activity: 62.05%
HEK293 [10]
  Activity: 77.99%
HEK293 [11]
  Activity: 79.55%
HEK293 [12]
  Activity: 92.93%
HEK293 [13]
  Activity: 25.38%
HEK293 [14]
  Activity: 15.61%
HEK293 [15]
  Activity: 14.98%
HEK293 [16]
  Activity: 5.37%
HEK293 [17]
  Activity: 9.87%
HEK293 [18]
  Activity: 4.98%
HEK293 [19]
  Activity: 4.63%
HEK293 [20]
  Activity: 1.18%
HEK293 [21]
  Activity: 2.7%
HEK293 [22]
  Activity: 1.41%
HEK293 [23]
  Activity: 1.31%
HEK293 [24]
  Activity: 0.52%
HEK293 [25]
  fold change (FC): >6
HEK293 [26]
  Activity: Active
[27]
  inhibition: Dose-dependent effect
[28]
  fold change (FC): 5
HEK293 [29]
  Activity: Active
HEK293 [30]
  Activity: Active
HEK293 [31]
  Activity: Active
HEK293 [32]
  Activity: Active
HEK293 [33]
  Activity: Active
HEK293 [34]
  Activity: inactive
HEK293 [35]
  Activity: inactive
HEK293 [36]
  Activity: inactive
HEK293 [37]
  Activity: inactive
HEK293 [38]
  Activity: inactive
[39]
  Activity: Active

## COc1cc([C@@H]2c3cc4c(cc3[C@@H](O[C@@H]3O[C@@H]5CO[C@@H](C)O[C@H]5[C@H](O)[C@H]3O)[C@H]3COC(=O)[C@H]23)OCO4)cc(OC)c1O [ETOPOSIDE]
HEK293 [2]
  CC50: 18 µM
Vero
  LC50: 28 µM
